Screening results deposited in PubChem BioAssay by several laboratories.
CSN deneddyl inh = inhibitors of CSN-mediated cullin deneddylation, primary screen, biochemical, fluorescence polarization, uHTS | inhibition, % at 12.5 µM | Purified CSN, SCF-Nedd8-OG deneddylation | 0.38% of 360,000 active | AID 651999, 2013 | COP9 signalosome complex subunit 5 (Homo sapiens), Q92905;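 active means pattern-corrected inhibition above about 35%, with an unprinted fluorescence ratio check between 0.5 and 1.5, limit read from the data, passing the limit was not always enough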;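 further: 0% = enzyme with substrate and 100% = substrate without enzyme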
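test system = HEK293T-derived human Csn5 enzyme | amount = 0.24 nM Csn5 enzyme, final concentration | medium = Tris/NaCl/DTT buffer, pH 7.5 | schedule = 90 min reaction at room temperature | signal = FP | evaluation = inhibition of Csn5 cleavage, % | compound dosing = single dose of 12.5 µM compound with 0.25% DMSO | probe or stimulus = 10 nM SCFSkp2-Nedd8OG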
Rpn11 block = Rpn11 (PSMD14) deubiquitinase inhibitors, primary screen, biochemical, fluorescence polarization, uHTS; inhibition, % at 20 µM; 0.59% of 360,000 active; 26S proteasome non-ATPase regulatory subunit 14 (Homo sapiens), O00487; human 26S proteasome, Ub4-pepOG fluorescence polarization; 20S core pre-blocked with epoxomicin;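 active means inhibition at 20 µM, scaled to each plate's controls, above about 33%, limit read from the data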
Target sequence (O00487 whole entry, looked up): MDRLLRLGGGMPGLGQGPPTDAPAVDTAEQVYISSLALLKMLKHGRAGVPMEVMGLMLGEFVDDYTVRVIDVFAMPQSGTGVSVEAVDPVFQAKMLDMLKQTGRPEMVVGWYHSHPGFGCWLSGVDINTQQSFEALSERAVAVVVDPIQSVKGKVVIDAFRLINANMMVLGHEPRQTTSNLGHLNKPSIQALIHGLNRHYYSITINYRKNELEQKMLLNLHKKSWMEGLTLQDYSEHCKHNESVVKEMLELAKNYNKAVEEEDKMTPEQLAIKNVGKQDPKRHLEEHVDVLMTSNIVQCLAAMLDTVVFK
TPT1 inh = Candida albicans TPT1 enzyme inhibitors, primary screen, biochemical, fluorescence polarization; inhibition, % at 5 µM; tRNA 2'-phosphotransferase TPT1 (Candida albicans SC5314); recombinant caTPT1, FP RNA substrate dephosphorylation; 0.81% of 300,000 active; AID 1962, 2009;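 active means inhibition above the mean of all tested compounds plus 3 SD, set per screening campaign, cut at about 24% in these data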;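 further: plate controls were DMSO alone for no effect and ferristatin control at 100 nM for full effect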
HNF4A DNA FP = change in binding of human HNF4A to DNA, primary screen, biochemical, fluorescence polarization, FITC-DNA | Hepatocyte nuclear factor 4-alpha (Homo sapiens), P41235 | 1 h | activity change, % at 10 µM | 0.3% of 360,000 active | AID 1224865, 2016; in the data active means activity change above about 30%, passing the limit was not always enough
SENP1 FRET inh = human SENP1 catalytic domain inhibitors, primary screen, biochemical, FRET, uHTS; 0.21% of 360,000 active; Sentrin-specific protease 1 (Homo sapiens), Q9P0U3; inhibition, % at 10 µM; recombinant SENP1 catalytic domain, CyPet-SUMO1-YPet FRET cleavage; AID 624204, 2012;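 active means inhibition at least 30% at 10 µM, raw YFP signal under a set limit, fluorescence ratio 0.5 to 1.5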;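 further: 0% = enzyme with DMSO and 100% = no enzyme wells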
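Assay system: hSENP1 catalytic domain, recombinant. Amount: SENP1 enzyme, 20 pM final. Schedule: 50 min reaction, RT, dark. Technique: FRET, CFP and YFP emission. Control set: no-enzyme wells low, DMSO-plus-enzyme wells high control.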
TPT1 inh confirm = Candida albicans TPT1 inhibitors, confirmation, biochemical, fluorescence polarization, triplicate; shares compounds with TPT1 inh; recombinant caTPT1, RNase T1 coupled; inhibition, % at 5 µM; 74% of 2,400 active;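 active means inhibition above the primary screen limit, the mean inhibition of all tested compounds plus 3 SD, cut at about 25% in these data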
RNase T1 inh = RNase T1 inhibitors, counter-screen for TPT1 inhibitor project, biochemical, fluorescence polarization; shares compounds with TPT1 inh; RNase T1 cleavage, 1536-well; inhibition, % at 5 µM; 83% of 2,400 active; AID 2153, 2009;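 active means inhibition above the solvent-only control well mean plus 3 SD, limit set per screening run, cut at about 23% in these data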;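 further: plate controls were DMSO wells with enzyme for no effect and wells without RNase T1 for full effect; inhibitors block cleavage so intact labeled substrate keeps polarization high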
Target sequence (P00651 whole entry, looked up): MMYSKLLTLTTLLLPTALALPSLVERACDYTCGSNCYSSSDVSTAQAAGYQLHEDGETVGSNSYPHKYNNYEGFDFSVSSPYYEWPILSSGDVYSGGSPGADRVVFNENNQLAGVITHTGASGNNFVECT
Active calls of the source: *; . = not tested or not shown. A selection: hits, their analogues and other compounds. The true share with any hit is near 1.6%.

SMILES | CSN deneddyl inh | Rpn11 block | TPT1 inh | HNF4A DNA FP | SENP1 FRET inh | TPT1 inh confirm | RNase T1 inh
Cc1cc(C(=O)OCC(=O)c2ccc(Br)s2)c(C)o1 | . | . | 30.3* | . | . | 5.6 | 10.0
CCN(c1ccccc1)S(=O)(=O)c1ccc(Cl)c(NC(=O)CSc2n[nH]c(N)n2)c1 | -12.1 | -6.6 | -1.9 | 0.6 | 2.4 | . | .
COc1cc(CN2CCNC(=O)C2CC(=O)N(Cc2nccn2C)C(C)C)cc(OC)c1 (centres undefined) | -1.0 | -3.4 | -1.8 | -3.1 | -5.6 | . | .
CCOC(=O)CCSc1nc(C)cc(C(F)(F)F)c1C#N | 37.9* | . | 24.8* | 27.9 | 76.4* | 32.7* | 43.9*
Cc1sc2nc(COC(=O)c3ccc(N4CCCC4)c([N+](=O)[O-])c3)[nH]c(=O)c2c1C | 8.7 | . | 69.3* | 28.1 | -25.7 | 69.4* | 78.2*
Cc1cccc(C)c1-n1cccc1/C=C1/C(=N)N2C(=NC1=O)SN=C2S(C)(=O)=O | 4.7 | 16.0 | 1.0 | -1.7 | -4.5 | . | .
COc1ccc(NC(=O)c2ccc(-c3csc(C)n3)cc2)cc1 | -2.7 | 5.5 | 4.7 | -3.2 | 2.1 | . | .
Cc1cc(N2CCCC2)ccc1/C=C1\NC(=S)N(C)C1=O | 141.5 | . | 164.1* | 152.7 | -25.3 | 166.5* | 153.6*
Cc1ccc(-c2nn(-c3cccc(F)c3)cc2CN2CCN(c3ccccn3)CC2)o1 | -0.1 | 3.4 | 5.5 | 1.5 | -11.3 | . | .
COCCN1C(=O)/C(=C/c2ccc(N3CCCC3)cc2)SC1=S | 103.5 | . | 133.4* | 127.7 | 16.0 | 137.8* | 131.3*
O=C(/C=C/c1cccs1)N1CCC2(CC1)Oc1ccc(Cl)cc1C(=O)C21CC(c2ccccc2)=NO1 (centres undefined) | 0.2 | 1.3 | -2.7 | -4.2 | -1.4 | . | .
O=C1/C(=C/c2ccc(N3CCCC3)cc2)NC(=S)N1C1CC1 | 133.9 | . | 162.2* | 168.5 | -24.0 | 168.9* | 152.9*
O=C(NCC(c1ccccc1Cl)N1CCCC1)C1CCN(C(=O)Nc2ccccc2)CC1 (centres undefined) | -3.4 | 0.9 | . | 0.3 | 0.2 | . | .
COCCNCC(=O)Nc1ccc(OC(F)(F)F)cc1 | 8.0 | -3.7 | 61.6* | -4.5 | 1.1 | 10.7 | 17.1
CCN(CC)c1ccc(/C=C(\C#N)C(=O)c2ccc(Br)cc2)cc1 | -95.4 | -44.1 | 137.1* | -91.5 | -26.6 | 104.2* | 103.0*
COc1ccc(OC)c(-c2cc(C(=O)Nc3ccc(F)cc3F)no2)c1 | 0.5 | 0.9 | -3.4 | 0.8 | 1.8 | . | .
CC(=O)N1CCN(C2=Nc3cccc4cccc2c34)CC1 | -5.7 | -20.7 | -12.2 | -6.1 | -22.7 | . | .
COc1cc(OC)c(C(=O)OCC(=O)NCCc2ccccc2)cc1OC | -11.2 | -1.1 | 71.6* | 4.1 | 2.3 | 0.9 | 5.7
O=C(O)C(Cc1ccccc1)N1C(=O)/C(=C/c2cccnc2)SC1=S (centres undefined) | 2.8 | -44.7 | 2.8 | 7.5 | 4.2 | . | .
O=C1NC(=S)N/C1=C\c1ccc(N2CCOCC2)cc1 | 7.1 | 29.6 | 25.9* | 15.9 | -17.4 | 26.1* | 32.6*
CCOC(=O)c1cc(C#N)c(SCC(N)=O)[nH]c1=O | -2.8 | -9.5 | 31.9* | -16.4 | -31.2 | 39.8* | 50.2*
CCN(CC)CC(=O)Nc1ccccc1SCC(=O)Nc1ccsc1C(=O)OC | 5.6 | -2.5 | -1.6 | 3.5 | 1.2 | . | .
